Experimental data taken from ChEMBL document CHEMBL2346523, “Synthesis and in vitro and in vivo characterization of highly β1-selective β-adrenoceptor partial agonists” (J Med Chem, 2013).
The source made the active and inactive calls. The rule behind the calls is not given here.

Legend:
CHO-K1 = experiment: Selectivity ratio of Kd for human beta1 adrenoceptor expressed in CHOK1 cells by radioligand displacement assay to Kd for human beta2 adrenoceptor expressed in CHOK1 cells by radioligand displacement assay; type: cell-based
How it was run: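 Whole-cell 3H-CGP 12177 binding (0.73 nM) in confluent CHO-K1 cells expressing human β1 or β2, 2 h at 37 °C. Cells were washed with cold PBS and counted by scintillation. Nonspecific binding was defined with 10 μM propranolol. IC50 came from a one-site fit, converted to KD; […] KD ratio. Triplicate points.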

Rattus norvegicus [1] = experiment: Agonist activity at beta2 adrenoceptor in conscious free moving Sprague-Dawley rat model assessed as effect on hindquarters response at 2 mg/kg, iv administered as bolus dose followed by 1 mg/kg/hr, iv administered as 90 mins infusion measured for 0.5 hrs to 25 hrs; type: functional, organism-based
How it was run: (§1)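 Conscious, unrestrained adult male Sprague–Dawley rats (300–350 g) with an implanted Doppler probe, an aortic catheter for blood pressure and heart rate, and a jugular catheter for dosing; studied 24 h after catheterisation. Atropine methyl nitrate 1 mg/kg/h was infused throughout. Isoprenaline 3 min infusions (12, 40, 120 ng/kg/min) were given before and from 30 min after saline or HCl salt iv bolus plus infusion. Response = third-minute value minus pre-infusion steady state; hindquarters conductance derived from BP and Doppler shift; n = 4.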

Rattus norvegicus [2] = experiment: Partial agonist activity at beta1 adrenoceptor in conscious free moving Sprague-Dawley rat model assessed as inhibition of heart rate responses at 2 mg/kg, iv administered as bolus followed by 1 mg/kg/hr, iv administered as 90 mins infusion measured for 0.5 hrs to 25 hrs relative to 40 to 120 ng/kg of isoprenaline; type: functional, organism-based; how it was run: as §1
[3] = target: T1, Beta-3 adrenergic receptor (Homo sapiens, UniProt P13945); experiment: Agonist activity at human beta3 adrenoceptor expressed in CHOK1 cells assessed as induction of [3H]cAMP accumulation at 10 uM after 5 hrs relative to isoprenaline; type: functional, cell-based; settings: CHO-K1
How it was run: (§2)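 CHO-K1 cells stably expressing human β3 (790 fmol/mg protein) were grown to confluence and prelabelled 2 h with 2 μCi/mL 3H-adenine. Cells then had 15 min in 1 mM IBMX, followed by ligand for 5 h. The reaction was stopped with HCl, and 3H-cAMP was isolated on Dowex/alumina columns. Responses are % of 10 μM isoprenaline. Mean ± SEM of separate experiments.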
Target sequence in this assay (P13945 whole entry, looked up): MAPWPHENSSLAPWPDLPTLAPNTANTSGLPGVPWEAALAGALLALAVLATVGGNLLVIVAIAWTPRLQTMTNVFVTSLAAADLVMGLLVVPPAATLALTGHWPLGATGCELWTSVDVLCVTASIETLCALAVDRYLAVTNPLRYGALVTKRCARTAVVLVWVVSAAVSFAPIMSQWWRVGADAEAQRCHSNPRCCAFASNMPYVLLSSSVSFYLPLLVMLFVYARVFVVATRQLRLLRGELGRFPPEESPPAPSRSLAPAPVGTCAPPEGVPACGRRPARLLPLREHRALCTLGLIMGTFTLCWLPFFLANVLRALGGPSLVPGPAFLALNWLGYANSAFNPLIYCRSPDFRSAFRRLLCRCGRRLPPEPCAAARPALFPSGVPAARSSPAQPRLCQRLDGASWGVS

[4] = target: T2, Beta-2 adrenergic receptor (Homo sapiens, UniProt P07550); experiment: Displacement of [3H]-CGP12177 from human beta2 adrenoceptor expressed in CHOK1 cells after 2 hrs by scintillation counting analysis; type: cell-based; settings: for inhibition: CHO-K1
Rattus norvegicus [5] = experiment: Partial agonist activity at beta1 adrenoceptor in conscious free moving Sprague-Dawley rat model assessed as increase in heart rate at 2 mg/kg, iv bolus followed by 1 mg/kg/hr, iv infusion for 90 mins measured for 0.5 hrs to 25 hrs relative to 120 ng/kg of isoprenaline; type: functional; how it was run: as §1
[6] = target: T3, Beta-1 adrenergic receptor (Homo sapiens, UniProt P08588); experiment: Partial agonist activity at human beta1 adrenoceptor expressed in CHOK1 cells assessed as induction of [3H]cAMP accumulation after 5 hrs; type: functional, cell-based, CHO-K1
[7] = target: T1, Beta-3 adrenergic receptor; experiment: Antagonist activity at human beta3 adrenoceptor expressed in CHOK1 cells assessed as inhibition of cimaterol-induced [3H]cAMP accumulation incubated for 15 mins prior to cimaterol induction measured after 5 hrs; type: functional, cell-based, CHO-K1
How it was run: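 3H-cAMP accumulation in CHO-K1 cells stably expressing human β1, β2 or β3 adrenoceptors, prelabelled with 3H-adenine. Log KD was taken from the dose ratio shift, or by the Stephenson partial-agonist method when partial agonism was seen. Triplicates, on the same cell passage.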
Target sequence in this assay (P13945 whole entry): as the sequence (P13945 whole entry, looked up) above

[8] = target: T2, Beta-2 adrenergic receptor; experiment: Antagonist activity at human beta2 adrenoceptor expressed in CHOK1 cells assessed as inhibition of cimaterol-induced [3H]cAMP accumulation incubated for 15 mins prior to cimaterol induction measured after 5 hrs; type: functional, cell-based, CHO-K1
Target sequence in this assay (P07550 whole entry, the tested form may be a part): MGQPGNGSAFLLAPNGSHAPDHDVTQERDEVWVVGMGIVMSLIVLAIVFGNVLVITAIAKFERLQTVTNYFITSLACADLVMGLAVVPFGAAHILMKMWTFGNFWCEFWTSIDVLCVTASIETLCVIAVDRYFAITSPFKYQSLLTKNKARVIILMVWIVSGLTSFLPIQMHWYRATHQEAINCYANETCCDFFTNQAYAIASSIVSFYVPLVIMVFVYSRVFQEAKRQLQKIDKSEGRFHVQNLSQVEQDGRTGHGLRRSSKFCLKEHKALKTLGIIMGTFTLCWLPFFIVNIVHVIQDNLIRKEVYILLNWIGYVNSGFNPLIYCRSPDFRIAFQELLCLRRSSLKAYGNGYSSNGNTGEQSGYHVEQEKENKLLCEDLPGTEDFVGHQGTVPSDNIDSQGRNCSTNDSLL

[9] = target: T3, Beta-1 adrenergic receptor; experiment: Antagonist activity at human beta1 adrenoceptor expressed in CHOK1 cells assessed as inhibition of cimaterol-induced [3H]cAMP accumulation incubated for 15 mins prior to cimaterol induction measured after 5 hrs; type: functional, cell-based, CHO-K1
[10] = target: T3, Beta-1 adrenergic receptor; experiment: Displacement of [3H]-CGP12177 from human beta1 adrenoceptor expressed in CHOK1 cells after 2 hrs by scintillation counting analysis; type: cell-based, CHO-K1
[11] = target: T1, Beta-3 adrenergic receptor; experiment: Agonist activity at human beta3 adrenoceptor expressed in CHOK1 cells assessed as induction of [3H]cAMP accumulation at 100 uM after 5 hrs relative to isoprenaline; type: functional, cell-based; settings: CHO-K1; how it was run: as §2
Target sequence in this assay (P13945 whole entry, looked up): as the sequence (P13945 whole entry, looked up) above

[12] = target: T1, Beta-3 adrenergic receptor; experiment: Agonist activity at human beta3 adrenoceptor expressed in CHOK1 cells assessed as induction of [3H]cAMP accumulation after 5 hrs relative to isoprenaline; type: functional, cell-based; settings: CHO-K1
Target sequence in this assay (P13945 whole entry, looked up): as above

T3 sequence (P08588 whole entry): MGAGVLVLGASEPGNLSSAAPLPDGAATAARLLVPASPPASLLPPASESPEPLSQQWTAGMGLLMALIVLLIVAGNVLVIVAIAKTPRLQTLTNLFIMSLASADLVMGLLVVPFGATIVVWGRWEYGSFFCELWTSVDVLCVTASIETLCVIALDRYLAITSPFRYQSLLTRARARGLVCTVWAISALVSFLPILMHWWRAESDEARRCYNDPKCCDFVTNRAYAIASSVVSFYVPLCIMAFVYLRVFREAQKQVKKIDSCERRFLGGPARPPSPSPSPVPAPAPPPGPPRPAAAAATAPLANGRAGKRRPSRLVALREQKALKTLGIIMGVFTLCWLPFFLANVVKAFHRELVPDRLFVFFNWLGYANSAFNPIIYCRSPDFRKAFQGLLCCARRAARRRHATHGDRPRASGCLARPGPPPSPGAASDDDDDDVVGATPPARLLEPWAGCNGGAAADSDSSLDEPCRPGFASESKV

`O=C(NCCNCC(O)COc1ccc(OCCOC2CCCC2)cc1)Nc1ccc(C(F)(F)F)cc1` (centres undefined) was tested, and the Selectivity ratio (CHO-K1) was 87.
Work on `O=C(NCCNCC(O)COc1ccc(OCCOC2CCCC2)cc1)Nc1cccc(F)c1` (centres undefined) yielded a Selectivity ratio (CHO-K1) of 43.
In the case of `Cc1ccccc1NC(=O)NCCNCC(O)COc1ccc(OCCOC2CCCC2)cc1` (centres undefined), the Selectivity ratio (CHO-K1) is reported as 11.
`Cc1cccc(NC(=O)NCCNCC(O)COc2ccc(OCCOC3CCCC3)cc2)c1` (centres undefined) showed a Selectivity ratio (CHO-K1) of 96.
`O=C(NCCNCC(O)COc1ccc(OCCOC2CCCC2)cc1)Nc1ccc(F)cc1` (centres undefined) showed a Selectivity ratio (CHO-K1) of 60.
`COc1cccc(NC(=O)NCCNCC(O)COc2ccc(OCCOC3CCCC3)cc2)c1` (centres undefined) gave a Selectivity ratio (CHO-K1) of 51.
For `O=C(NCCNCC(O)COc1ccc(OCCOCC2CC2)cc1)Nc1ccc(O)cc1` (centres undefined) [listing 1 of 2 here], the Activity (Rattus norvegicus [1]) was “inactive”, the inhibition (Rattus norvegicus [2]) was “Active” and the Activity [3] was 12.5%. The inhibition [4] was “inactive”.
`Cl.O=C(NCCNCC(O)COc1ccc(OCCOCC2CC2)cc1)Nc1ccc(O)cc1` (centres undefined) was tested, and the Activity (Rattus norvegicus [5]) was 44%.
`O=C(NCCNCC(O)COc1ccc(OCCOCC2CC2)cc1)Nc1ccc(O)cc1` (centres undefined) [listing 2 of 2 here] was tested, and the EC50 [6] was 9.77 nM, the Kd ([7]; read-out: Kd) was greater than 10000 nM and the Kd ([8]; read-out: pKd (converted)) was 7080 nM. For the same molecule, the Kd [9] was 17.8 nM and the Kd [10] was 32.4 nM.
For `N#Cc1cc(OCCOCC2CC2)ccc1OCC(O)CNCCNC(=O)Nc1ccc(O)cc1` (centres undefined) [LK-204545], the Activity [3] was 8.6%, the Kd ([7]; read-out: Kd) was greater than 10000 nM and the Kd ([8]; read-out: pKd (converted)) was 2880 nM. The Kd [4] was 5130 nM.
In the case of `O=C(NCCNCC(O)COc1ccc(OCCOC2CCCC2)cc1)Nc1cccc(C(F)(F)F)c1` (centres undefined), the Selectivity ratio (CHO-K1) is reported as 81.
Molecule `O=C(NCCNCC(O)COc1ccc(OCCOC2CCCC2)cc1)Nc1ccccc1Br` (centres undefined) has a Selectivity ratio (CHO-K1) of 10.
For `O=C(NCCNCC(O)COc1ccc(OCCOCCc2ccc(F)cc2)cc1)Nc1ccc(O)cc1` (centres undefined), the Activity [3] was 7.9%, the EC50 [6] was 2.29 nM and the Kd ([7]; read-out: pKd (converted)) was 2630 nM. The Kd ([8]; read-out: pKd (converted)) was 891 nM, the Kd [9] was 1 nM and the Selectivity ratio (CHO-K1) was 389. The Kd [4] was 1230 nM.
Molecule `COc1ccccc1NC(=O)NCCNCC(O)COc1ccc(OCCOC2CCCC2)cc1` (centres undefined) has a Selectivity ratio (CHO-K1) of 12.
With `O=C(NCCNCC(O)COc1ccc(OCCOC2CCCC2)cc1)Nc1ccccc1` (centres undefined) the Activity [3] was 4%, the EC50 [6] was 4.47 nM and the Kd ([7]; read-out: Kd) was greater than 10000 nM. It also gave a Kd ([8]; read-out: pKd (converted)) of 1200 nM, a Kd [9] of 3.47 nM and a Selectivity ratio (CHO-K1) of 213. It also gave a Kd [4] of 2630 nM and a Kd [10] of 12.3 nM.
Work on `O=C(NCCNCC(O)COc1ccc(OCCOC2CCCC2)cc1)Nc1ccccc1C(F)(F)F` (centres undefined) yielded a Selectivity ratio (CHO-K1) of 13.
With `O=C(NCCNCC(O)COc1ccc(O)cc1)N1CCOCC1` (centres undefined) the Activity [11] was 38.3%.
In the case of `O=C(NCCNCC(O)COc1ccc(OCCOC2CCCC2)cc1)Nc1ccc(O)cc1` (centres undefined), the Activity [3] is reported as 4%, the EC50 [6] is reported as 3.63 nM and the Kd ([7]; read-out: Kd) is reported as greater than 10000 nM. For the same molecule, the Kd ([8]; read-out: pKd (converted)) was 1450 nM, the Kd [9] was 2.82 nM and the Selectivity ratio (CHO-K1) was 478. The Kd [10] was 7.41 nM.
Work on `CC(C)NCC(O)c1ccc(N)c(C#N)c1` (centres undefined) yielded an Activity [12] of 89.6%.
`O=C(NCCNCC(O)COc1ccc(OCCOC2CCCC2)cc1)Nc1cccc(Cl)c1` (centres undefined) was tested, and the Activity [3] was 2%, the EC50 [6] was 3.02 nM and the Kd ([7]; read-out: pKd (converted)) was 6030 nM. It also gave a Kd ([8]; read-out: pKd (converted)) of 794 nM, a Kd [9] of 1.48 nM and a Selectivity ratio (CHO-K1) of 331. The Kd [4] was 2040 nM and the Kd [10] was 6.17 nM.
`CCOCCOc1ccc(OCC(O)CNCCNC(=O)Nc2ccc(O)cc2)cc1` (centres undefined) was tested, and the Activity [3] was 1.3%, the EC50 [6] was 22.9 nM and the Kd ([7]; read-out: Kd) was greater than 10000 nM. For the same molecule, the Kd ([8]; read-out: Kd) was greater than 10000 nM, the Kd [9] was 26.9 nM and the inhibition [4] was “inactive”. It also gave a Kd [10] of 91.2 nM.
`O=C(NCCNCC(O)COc1ccc(OCCOC2CCCC2)cc1)Nc1ccccc1F` (centres undefined) was tested, and the Selectivity ratio (CHO-K1) was 76.
For `N#Cc1ccccc1OCC(O)CNCCNC(=O)Nc1ccccc1` (centres undefined), the Activity [3] was 11.7%.
`COc1ccc(NC(=O)NCCNCC(O)COc2ccc(OCCOC3CCCC3)cc2)cc1` (centres undefined) showed a Selectivity ratio (CHO-K1) of 87.
`O=C(NCCNCC(O)COc1ccc(OCCOC2CCCC2)cc1)Nc1cccc(O)c1` (centres undefined) was tested, and the Selectivity ratio (CHO-K1) was 110.
Molecule `O=C(NCCNCC(O)COc1ccc(OCCOC2CCCC2)cc1)Nc1ccc(Br)cc1` (centres undefined) has a Selectivity ratio (CHO-K1) of 81.
In the case of `O=C(NCCNCC(O)COc1ccc(OCCOC2CCCC2)cc1)Nc1ccc(Cl)cc1` (centres undefined), the Selectivity ratio (CHO-K1) is reported as 110.
